# Most compounds without a hit are left out; they make up all but 29% or so of the library.
# CYP2C19 activ: activators of human cytochrome P450 2C19; recombinant CYP2C19, luciferin-H EGE luminescence; stronger effect = higher value; 0 = fully inhibited enzyme, 1 = untreated enzyme; activation factor at 5 µM; 96,000 tested, under 10 active; AID 1025;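 active = activation factor of at least 2 at 5 µM in the primary screen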;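 also: 0 = wells with 2.5 mM tranylcypromine and 1 = vehicle-only wells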
# Target sequence (P33261 whole entry, looked up): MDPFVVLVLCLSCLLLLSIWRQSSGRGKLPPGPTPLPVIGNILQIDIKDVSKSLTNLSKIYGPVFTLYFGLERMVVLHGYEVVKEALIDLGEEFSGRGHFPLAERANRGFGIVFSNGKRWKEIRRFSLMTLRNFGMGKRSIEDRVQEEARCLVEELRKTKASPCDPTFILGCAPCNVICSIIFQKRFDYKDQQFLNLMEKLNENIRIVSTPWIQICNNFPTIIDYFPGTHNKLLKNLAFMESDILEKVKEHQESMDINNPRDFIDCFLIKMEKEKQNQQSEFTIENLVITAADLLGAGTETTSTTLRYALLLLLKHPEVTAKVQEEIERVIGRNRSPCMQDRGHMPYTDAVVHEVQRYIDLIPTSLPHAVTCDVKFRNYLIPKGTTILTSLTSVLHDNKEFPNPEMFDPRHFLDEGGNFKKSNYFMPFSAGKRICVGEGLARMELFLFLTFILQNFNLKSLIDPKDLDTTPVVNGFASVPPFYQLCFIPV
# tolC growth inh: growth inhibitors of E. coli BW25113 tolC mutant | growth inhibition, % at 10 µM (by protocol) | 65,000 compounds, 2.2% hits | AID 573 | OD615;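 active = growth inhibition at or above a cutoff equal to the mean over every tested compound plus 3 SD, cut at about 60% in these data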;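 also: growth measured after 20 h incubation at 37 °C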
#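 Doses: one dose of 10 µM final / Material: E. coli BW25113 ΔtolC::kan, tolC deletion mutant strain / Buffer or medium: LB with kanamycin 50 µg/mL / Evaluation: percent growth inhibition / Detection: optical density read at 615 nm / Incubation: 37 °C, 20 h exposure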
# CYP2C19 inh: inhibitors of human CYP2C19; 96,000 compounds, 21% hits; CYP2C19 Supersomes, luciferin-H EGE luminescence, 30 min; P33261; inhibition, % at 5 µM;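 active = CYP2C19 inhibition above a set limit at 5 µM in the primary screen, cut at about 50% in these data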;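 also: plate controls were negative control wells for no effect and 2.5 mM tranylcypromine positive control for full effect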
# E coli WT exp: growth inhibitors of E. coli BW25113 wild type. AID 710. growth inhibition, % at 100 µM. 98,000 compounds, 0.15% hits. OD600 absorbance;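 active = growth inhibition above about 50% at one test dose, limit read from the data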;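 also: growth measured after 20 h incubation at 37 °C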
# CYP2C9 activ: activators of human CYP2C9. recombinant CYP2C9, luciferin-H conversion, luminescence; stronger effect = higher value; factor 1 = untreated enzyme, 0 = blocked. activation factor at 5 µM. 96,000 compounds, 1.4% hits;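 active = activation factor of 2 or more for CYP2C9 at a 5 µM dose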;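 also: 0 = sulfaphenazole-blocked wells and 1 = vehicle-only wells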
# CYP2C9 inh: inhibitors of human CYP2C9; P11712; CYP2C9 Supersomes, luciferin-H conversion, luminescence; 96,000 compounds, 20% hits; inhibition, % at 5 µM; AID 777;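 active = blocking of liver enzyme CYP2C9 beyond about 50% at 5 µM, limit read from the data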
# * marks the source's active call; other numbers are inactive results; . = no result shown.
SMILES,CYP2C19 activ,tolC growth inh,CYP2C19 inh,E coli WT exp,CYP2C9 activ,CYP2C9 inh
CC1(c2ccc3c(c2)OCO3)NC(=O)N(CC(=O)NCCC2=CCCCC2)C1=O (stereo not drawn),0.9,3.6,8.6,-1.0,0.8,19.4
O=C(CCCN1C(=O)c2cccc3cccc(c23)C1=O)N1CCc2ccccc2C1,0.5,.,52.5*,-13.0,4*,-295.5
CCC1CCCCN1CC(=O)Nc1cc(C)nn1-c1nc(C)cc(C)n1 (stereo not drawn),0.5,12.7,52.0*,7.0,0.1,93.4*
Cn1c(SCC(=O)NC(c2ccccc2)c2ccccc2)nnc1-c1cccs1,0.6,.,37.4,1.0,0.5,45.9
COc1ccc(C2C3=C(N=C4SCC(=O)N42)c2ccccc2CC3)cc1 (stereo not drawn),0,32.7,95.3*,-5.0,0.1,90.7*
CCOC(=O)c1c(C)[nH]c(C(=O)Cn2nnc(-c3ccc(Cl)cc3)n2)c1C,1,-10.1,4.6,-5.0,1,4.5
COc1ccc(-c2c3c(nc4sc5c(Cl)nc(C)nc5c24)CCC3)cc1,1.1,.,-6.2,-6.0,0.4,57.9*
COc1cc(CNCc2cccs2)ccc1OCC(N)=O,1,.,2.0,1.0,0.9,13.5
O=C(c1ccc(COc2ccccc2Cl)o1)N1CCN(Cc2ccc3c(c2)OCO3)CC1,0.3,52.2,71.8*,-6.0,0.1,86.7*
O=C(Nc1cccc(Cl)c1)ON=C1c2ccccc2-c2ccccc21,0.9,.,11.3,5.0,0.4,62.7*
CCCCNC(=O)OCC(CC)NC(=O)OCC(C)C (stereo not drawn),0.8,.,25.0,1.0,0.9,14.9
Cn1cc([N+](=O)[O-])c(C(=O)Nc2nc(-c3ccc(Cl)cc3)cs2)n1,1.1,.,-8.6,-5.0,1.1,-5.3
Cc1ccc(SCc2cn3c(C)csc3n2)cc1,0.1,42.2,90.4*,25.0,2.9*,-186.8
CCn1c(SCC(=O)OCc2ccccc2)nnc1-c1ccco1,0.9,-4.1,12.3,8.0,0.9,7.4
COc1ccc(C(=O)COc2ccc(NC(C)=O)cc2)cc1,0.5,-11.2,47.8,6.0,0.5,45.4
Cc1ccc(C(=O)O/N=C\c2ccc(N3CCCCC3)c([N+](=O)[O-])c2)cc1,0.6,.,43.1,1.0,0.4,61.1*
C=CCOC(=O)c1cc(-c2ccc(/C=C3\C(=O)NC(=O)C(C#N)=C3C)o2)ccc1Cl,0.8,.,23.9,6.0,0.4,61.0*
COc1cc(C2C3=C(CCCC3=O)Nc3[nH]n(-c4ccccc4)c(=O)c32)ccc1O (stereo not drawn),1,.,-3.6,3.0,1,-3.9
Cc1ccccc1Nc1nc(N)nc(CN2C(=O)NC3(CCCCC3C)C2=O)n1 (stereo not drawn),0.9,-5.5,7.9,-9.0,1.1,-7.9
CS(=O)(=O)c1ccc(Cl)c(NC(=O)C2CC(=O)N(Cc3ccccc3)C2)c1 (stereo not drawn),0.7,-7.7,28.9,1.0,0.3,68.5*
CC1(C)CC(=O)c2cc(OCC(=O)N3CCN(c4ccccc4F)CC3)ccc2O1,0.3,9.4,67.6*,2.0,0.5,49.1
O=C(NCC(c1cccnc1)N1CCOCC1)c1cccc(Cl)c1 (stereo not drawn),0.9,-14.5,7.0,-1.0,0.8,15.2
CC(C)(C)c1nc(S(=O)(=O)c2ccc(Cl)cc2)c(N2CCOCC2)o1,0.9,.,12.7,2.0,1,0.4
COc1cccc(C(=O)Nc2cccnc2)c1,0.7,.,26.2,0.0,0.9,14.0
COc1ccc(C2(C(=O)NC(C)C)CCCC2)cc1OC,0.8,0.4,16.5,6.0,0.9,13.4
SMILES,CYP2C19 activ,tolC growth inh,CYP2C19 inh,E coli WT exp,CYP2C9 activ,CYP2C9 inh
Cc1ccc(C2c3c(-c4ccccc4O)n[nH]c3C(=O)N2Cc2ccncc2)cc1 (stereo not drawn),0.6,68.8*,40.8,5.0,0.7,33.7
CCOc1ccc(-c2csc(N)c2C(=O)OC)cc1,0.3,.,65.6*,4.0,0.3,70.6*
COc1ccc(C2CC(=O)N3CN(Cc4ccco4)CSC3=C2C#N)cc1 (stereo not drawn),0.9,-11.6,8.8,3.0,0.8,20.4
CC(C)Oc1ccc(N2CC(C(=O)OCC(=O)NCc3ccccc3)CC2=O)cc1 (stereo not drawn),1.1,.,-8.6,-1.0,0.9,14.9
COc1ccc(Cl)cc1NC(=O)CSc1nnc(Cc2cccn2C)n1-c1ccc(F)cc1,0.7,15.7,26.6,-2.0,0.9,11.1
CCOC(=O)CSc1nnc(-c2nnc(SCC(=O)OCC)n2CC)n1CC,1.2,-22.9,-16.3,1.0,1.1,-9.7
CCn1c2ccccc2c2nnc(SCC(=O)Nc3ncccn3)nc21,1,5.0,3.3,-1.0,1,-0.5
CSCCC(NC(=O)c1occc1C)C(=O)O (stereo not drawn),1.2,-3.7,-20.2,-21.0,1.2,-24.3
O=C1CC(SCc2nc3ccccc3[nH]2)C(=O)N1c1ccc(F)c(Cl)c1 (stereo not drawn),0.5,.,52.4*,-5.0,0.7,31.6
C=CCn1c(Cc2nc3ccc(Cl)cc3[nH]2)n[nH]c1=S,0,4.1,97.9*,8.0,0.7,32.4
O=C(C1COc2ccccc2O1)N1CCN(c2ccccc2)CC1 (stereo not drawn),0.1,10.1,85.1*,-2.0,0.3,74.7*
CC(C)CC(=O)NN(C)c1nc(-c2ccccc2)nnc1C(F)(F)F,0.2,.,78.0*,-2.0,0.7,26.4
Cc1cc(C)n2nc(SCc3nc4ccccc4[nH]3)nc2n1,0.3,-2.2,70.6*,-1.0,0.8,20.5
O=C(NC1CCCCC1)C(c1ccco1)N(Cc1ccco1)C(=O)c1ccco1 (stereo not drawn),0.4,-0.9,64.8*,1.0,0.4,63.1*
CCS(=O)(=O)CCSc1nc2ccccc2s1,0.3,-10.4,71.9*,7.0,1.5,-49.4
O=C(Nc1ccncc1)C1CC1c1ccccc1 (stereo not drawn),0,.,96.6*,5.0,0.2,84.4*
Cn1c(SCc2ccc(Cl)cc2)nc(C(F)(F)F)cc1=O,0.9,.,6.5,-8.0,1,-3.2
Cc1cccnc1-n1c(CCN2C(=O)c3ccccc3C2=O)nc2ccccc2c1=O,0.6,3.1,38.2,.,0.9,6.8
c1ccc2c(N3CCCC3)nc(-c3ccncc3)nc2c1,0.2,48.0,84.5*,-9.0,0.5,48.1
CCOC(=O)c1cccc(NC(=O)CS(=O)(=O)Cc2nc(-c3cccc(OC)c3)oc2C)c1,0.6,1.6,44.8,-6.0,0.2,75.8*
CC1(C)C=C(c2ccc(O)cc2)CC(C)(C)N1,1,-14.1,0.0,-2.0,1,2.3
COc1cc(OC)cc(-n2nnnc2SCC(=O)N2CCCC2)c1,0.7,-14.1,32.6,-2.0,1.3,-31.6
CC(=O)OCC1OC(Sc2cccc3cccnc23)C(OC(C)=O)C(OC(C)=O)C1OC(C)=O (stereo not drawn),1,.,-0.9,12.0,1,4.7
Cn1c(SCC(=O)OCC(=O)c2ccccc2)nnc1-c1cccs1,0.7,-7.8,27.3,-4.0,0.8,20.7
